This is an account of results in ChEMBL document CHEMBL1275258, “Correlation between azole susceptibilities, genotypes, and ERG11 mutations in Candida albicans isolates associated with vulvovaginal candidiasis in China” (2010).

Common to all, as to type: functional
Assay [1] relates to Candida albicans. The experiment in a line: Antifungal activity against Candida albicans isolate V5 with CAI genotype by broth microdilution method. Put shortly: (§1)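 CLSI (formerly NCCLS) M27-A2 broth microdilution with fluconazole and itraconazole against clinical C. albicans isolates grouped by source (oral or vaginal) and CAI genotype. Trays incubated at 35°C for 24 h. MIC read as the lowest drug concentration giving a prominent drop in turbidity (50% growth inhibition) versus the drug-free control well. C. albicans ATCC 90028 and C. parapsilosis ATCC 22019 used as quality controls. Group values reported as geometric mean MIC50.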
(Broth dilution looks for growth in wells or tubes with falling amounts of substance.)

The subject of assay [2] is Candida albicans. The experiment in a line: Antifungal activity against Candida albicans isolate V3 with CAI genotype by broth microdilution method. Put shortly: as §1
Assay [3] deals with Candida albicans. The experiment in a line: Antifungal activity against Candida albicans isolate V1 with CAI genotype by broth microdilution method. The procedure, abridged:
as §1

Assay [4] concerns Candida albicans. The experiment in a line: Antifungal activity against Candida albicans isolate O with CAI genotype by broth microdilution method. The procedure, abridged:
as §1

Assay [5] relates to Candida albicans. The experiment in a line: Antifungal activity against Candida albicans isolate V2 with CAI genotype by broth microdilution method. The procedure, abridged: as §1
Assay [6] relates to Candida albicans. The experiment in a line: Antifungal activity against Candida albicans isolate V4 with CAI genotype by broth microdilution method. Put shortly:
as §1

≈ marks a conversion by molar mass, not a printed value.

Turning to `OC(Cn1cncn1)(Cn1cncn1)c1ccc(F)cc1F` [FLUCONAZOLE], the MIC50 (commonly an inhibitory concentration at the 50% level, which refers to growth in some studies and to a panel of isolates in others) in the assay with Candida albicans [1] is 3.36 µg/mL (≈ 11 µM); against Candida albicans [2], 0.735 µg/mL (≈ 2.4 µM); with Candida albicans [3], 0.375 µg/mL (≈ 1.22 µM); in the assay with Candida albicans [4] it was 0.356 µg/mL (≈ 1.16 µM); in the assay on Candida albicans [5] it was 0.218 µg/mL (≈ 0.712 µM); against Candida albicans [6], 2.04 µg/mL (≈ 6.67 µM).
With `CCC(C)n1ncn(-c2ccc(N3CCN(c4ccc(OCC5COC(Cn6cncn6)(c6ccc(Cl)cc6Cl)O5)cc4)CC3)cc2)c1=O` (configuration not stated) [ITRACONAZOLE], the MIC50 is 0.297 µg/mL (≈ 0.421 µM) with Candida albicans [1]; 0.107 µg/mL (≈ 0.152 µM) in the assay on Candida albicans [2]; 0.111 µg/mL (≈ 0.157 µM) against Candida albicans [3]; 0.074 µg/mL (≈ 0.105 µM) against Candida albicans [4]; 0.058 µg/mL (≈ 0.0822 µM) in the assay on Candida albicans [5]; 0.255 µg/mL (≈ 0.361 µM) against Candida albicans [6].
